Published values pooled from the literature.
Target: Ephrin type-A receptor 3 (EPHA3, Homo sapiens, UniProt P29320)
One construct used (P29320 21-983): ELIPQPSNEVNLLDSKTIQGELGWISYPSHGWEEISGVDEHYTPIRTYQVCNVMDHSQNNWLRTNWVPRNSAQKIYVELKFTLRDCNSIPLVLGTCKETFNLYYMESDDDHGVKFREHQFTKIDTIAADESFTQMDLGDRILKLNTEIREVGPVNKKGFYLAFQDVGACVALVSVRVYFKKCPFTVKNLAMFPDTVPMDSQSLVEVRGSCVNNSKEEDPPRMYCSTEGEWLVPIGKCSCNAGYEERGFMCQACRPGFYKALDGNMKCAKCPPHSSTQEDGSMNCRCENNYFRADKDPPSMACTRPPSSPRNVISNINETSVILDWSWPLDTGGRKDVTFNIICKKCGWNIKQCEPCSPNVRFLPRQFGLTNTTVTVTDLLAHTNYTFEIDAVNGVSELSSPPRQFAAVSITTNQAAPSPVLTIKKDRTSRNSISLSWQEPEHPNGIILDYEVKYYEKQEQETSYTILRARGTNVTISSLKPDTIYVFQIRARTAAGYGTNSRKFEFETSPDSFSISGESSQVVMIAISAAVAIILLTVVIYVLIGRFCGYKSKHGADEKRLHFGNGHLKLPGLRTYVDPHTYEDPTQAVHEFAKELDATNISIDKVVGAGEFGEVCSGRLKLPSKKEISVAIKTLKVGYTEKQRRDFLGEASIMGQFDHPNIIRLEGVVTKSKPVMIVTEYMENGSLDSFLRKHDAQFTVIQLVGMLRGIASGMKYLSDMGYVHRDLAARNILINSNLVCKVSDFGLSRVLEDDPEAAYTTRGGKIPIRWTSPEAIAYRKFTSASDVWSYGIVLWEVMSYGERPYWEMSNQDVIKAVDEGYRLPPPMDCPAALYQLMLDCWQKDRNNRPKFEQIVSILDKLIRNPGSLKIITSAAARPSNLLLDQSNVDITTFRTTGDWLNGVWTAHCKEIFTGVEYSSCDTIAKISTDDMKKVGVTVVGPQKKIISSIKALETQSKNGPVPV

CNC(=O)[C@@H]1CC[C@@H](n2c(-c3ccc4cnccc4c3)nc3ccc(C(=O)NCc4cccc(C(N)=O)c4)cc32)C1 — remaining binding (binding, competition with immobilised ligand; 1 µM): 96%
C[C@H](c1cccc(C#N)c1)n1cc(Cl)cc(C(N)=O)c1=N — remaining binding (cell-free assay, competition with immobilised ligand; 1 µM): 100%
O=C(NCCCN1CCOCC1)c1ccc(Nc2ncc(Cl)c(-c3ccc(Cl)s3)n2)cc1 — remaining binding (binding, competition with immobilised ligand; 1 µM): 63%
O=C(Nc1c[nH]nc1C(=O)NC1CCNCC1)c1cc(F)cc(F)c1 — remaining binding (binding, competition with immobilised ligand; 1 µM): 100%
O=C(NCCCN1CCOCC1)c1ccc(Nc2nccc(-c3cc4ccccc4s3)n2)cc1 — remaining binding (binding, competition with immobilised ligand; 1 µM): 85%
CC(=O)Nc1c(C(C)=O)c(=O)n(C)c2nc(-c3ccc(Cl)cc3Cl)c(-c3ccc(Cl)cc3)cc12 — remaining binding (cell-free assay, competition with immobilised ligand; 1 µM): 100%
C[C@H]1CCN(c2nccc(-c3cnn4ncccc34)n2)C1 — remaining binding (binding; 1 µM): 100%
CC(=O)N1CCC(c2ccc(C(=O)NC3=NCCN3)cc2C(F)(F)F)CC1 — remaining binding (cell-free assay, competition with immobilised ligand; 1 µM): 95%
F[C@@H]1CCN(c2nccc(-c3cnn4ncccc34)n2)C1 — remaining binding (binding; 1 µM): 90%
Cc1nc(C2CCN(C(=O)c3ccc(OC(F)(F)F)cc3N)CC2)c2ncc(N3CCN(C)CC3)cc2n1 — remaining binding (cell-free assay, competition with immobilised ligand; 1 µM): 92%
C=CC(=O)N1CCC(C(=O)NCC(=O)N2CCN(c3nc(-c4cnc(N)nc4C(F)F)nc(N4CCOCC4)n3)CC2)CC1 — remaining binding (binding, competition with immobilised ligand; 1 µM): 90%
COc1cnc(Nc2cccc(S(N)(=O)=O)c2)nc1N1CCN(c2ccccc2)C(=O)C1 — remaining binding (binding, competition with immobilised ligand; 1 µM): 98%
O=C(c1ccc(Nc2ncc(Cl)c(-c3cc4ccccc4s3)n2)cc1)N1CCC(N2CCCC2)CC1 — remaining binding (binding, competition with immobilised ligand; 1 µM): 84%
N[C@H]1CCN(c2nccc(-c3cnn4ncccc34)n2)C1 — remaining binding (binding; 1 µM): 98%
Cc1cc(NC(=O)c2cccc(S(F)(F)(F)(F)F)c2)cc(-n2ccn3nc(-c4cccnc4)cc23)c1 — remaining binding (cell-free assay, competition with immobilised ligand; 1 µM): 100%
CN(C)c1nccc(-c2cnn3ncccc23)n1 — remaining binding (binding; 1 µM): 90%
Nc1ncc2c(n1)-c1c([nH]c3ccc(C#CC4CC4)cc13)CCCC2 — remaining binding (binding, competition with immobilised ligand; 1 µM): 100%
CN(C)c1nccc(-c2cnc3ncccn23)n1 — remaining binding (binding; 1 µM): 100%
Cn1nc(C(=O)NCc2ccc(C(=O)O)cc2)cc1-c1ccc2[nH]ccc2c1 — remaining binding (cell-free assay, competition with immobilised ligand; 0.1 µM): 89%
CN(C)c1ncc(F)c(-c2cnn3ncccc23)n1 — remaining binding (binding; 1 µM): 100%
COc1ncc2cc3ccccc3nc2c1C#N — remaining binding (cell-free assay, competition with immobilised ligand; 5 µM): 96%
